Reference: ChEMBL document CHEMBL5149991 (J Med Chem, 2021)

How the values were obtained:
[1] = molecular target: T1, Histamine H3 receptor (Homo sapiens, UniProt Q9Y5N1); test: Displacement of [3H]UR-PI294 from human histamine H3 receptor stably expressed in baculovirus infected Sf9 cell membrane co-expressing G-alphai2 and G-beta1gamma2 incubated for 60 mins by scintillation counting analysis; type: cell membranes
Outline: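 hH3R + Gαi2 + Gβ1γ2 expressed in Sf9 membranes. […] Mean ± SEM from N independent experiments in triplicate.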

[2] = molecular target: T2, Histamine H2 receptor (Homo sapiens, UniProt P25021); test: Displacement of [3H]UR-DE257 from human histamine H2 receptor stably expressed in baculovirus infected Sf9 cell membrane co-expressing RG-Salpha S incubated for 60 mins by scintillation counting analysis; type: cell membranes
T2 sequence (P25021 whole entry): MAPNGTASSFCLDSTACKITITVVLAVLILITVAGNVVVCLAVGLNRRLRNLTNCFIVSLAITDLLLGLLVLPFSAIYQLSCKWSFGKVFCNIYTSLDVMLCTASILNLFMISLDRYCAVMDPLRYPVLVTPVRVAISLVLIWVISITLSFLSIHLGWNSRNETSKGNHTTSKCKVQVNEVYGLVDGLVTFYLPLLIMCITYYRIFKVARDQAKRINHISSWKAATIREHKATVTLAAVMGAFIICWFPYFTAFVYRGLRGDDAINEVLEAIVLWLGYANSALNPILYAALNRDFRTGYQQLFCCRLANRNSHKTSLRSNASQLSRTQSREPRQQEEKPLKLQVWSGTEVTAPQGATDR

[3] = molecular target: Histamine H4 receptor (Homo sapiens, UniProt Q9H3N8)
Chain of Histamine H4 receptor (Q9H3N8 whole entry): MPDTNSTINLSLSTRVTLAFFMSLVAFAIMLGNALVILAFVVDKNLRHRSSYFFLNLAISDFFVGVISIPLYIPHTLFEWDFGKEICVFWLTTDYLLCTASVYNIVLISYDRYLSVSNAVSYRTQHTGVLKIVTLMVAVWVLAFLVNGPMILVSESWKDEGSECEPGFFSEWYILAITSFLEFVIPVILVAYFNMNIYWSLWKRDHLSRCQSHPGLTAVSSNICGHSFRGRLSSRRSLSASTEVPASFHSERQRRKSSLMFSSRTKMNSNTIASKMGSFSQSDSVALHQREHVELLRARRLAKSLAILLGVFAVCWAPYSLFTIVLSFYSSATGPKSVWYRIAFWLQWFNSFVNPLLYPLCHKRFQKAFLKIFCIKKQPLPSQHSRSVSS

[4] = molecular target: Histamine H1 receptor (Homo sapiens, UniProt P35367)
Chain of Histamine H1 receptor (P35367 whole entry): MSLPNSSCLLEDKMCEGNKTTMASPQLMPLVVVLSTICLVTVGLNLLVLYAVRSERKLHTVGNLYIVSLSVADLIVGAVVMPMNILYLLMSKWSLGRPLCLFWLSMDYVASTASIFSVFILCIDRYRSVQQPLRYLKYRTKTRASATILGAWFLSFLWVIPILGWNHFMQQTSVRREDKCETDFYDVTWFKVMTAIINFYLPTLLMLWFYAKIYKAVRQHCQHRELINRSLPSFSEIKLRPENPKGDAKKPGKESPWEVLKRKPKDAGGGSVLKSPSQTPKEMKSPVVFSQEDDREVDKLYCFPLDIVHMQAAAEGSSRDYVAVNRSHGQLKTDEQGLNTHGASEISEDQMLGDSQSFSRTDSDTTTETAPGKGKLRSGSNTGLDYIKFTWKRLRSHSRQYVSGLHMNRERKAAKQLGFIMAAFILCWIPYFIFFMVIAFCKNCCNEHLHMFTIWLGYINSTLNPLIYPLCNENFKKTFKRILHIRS

[5] = molecular target: T1, Histamine H3 receptor
[6] = Chemical stability in pH 7.4 buffer measured at 0 to 2 weeks by HPLC analysis; type: physicochemical; details: time 0-2 weeks
[7] = molecular target: T3, D(3) dopamine receptor (Homo sapiens, UniProt P35462); test: Displacement of [3H]N-methylspiperone from human D3 receptor stably expressed in HEK293T cells co-expressing luciferase and CEK incubated for 140 mins by radioligand competition binding based assay; type: cell-based
T3 sequence (P35462 whole entry): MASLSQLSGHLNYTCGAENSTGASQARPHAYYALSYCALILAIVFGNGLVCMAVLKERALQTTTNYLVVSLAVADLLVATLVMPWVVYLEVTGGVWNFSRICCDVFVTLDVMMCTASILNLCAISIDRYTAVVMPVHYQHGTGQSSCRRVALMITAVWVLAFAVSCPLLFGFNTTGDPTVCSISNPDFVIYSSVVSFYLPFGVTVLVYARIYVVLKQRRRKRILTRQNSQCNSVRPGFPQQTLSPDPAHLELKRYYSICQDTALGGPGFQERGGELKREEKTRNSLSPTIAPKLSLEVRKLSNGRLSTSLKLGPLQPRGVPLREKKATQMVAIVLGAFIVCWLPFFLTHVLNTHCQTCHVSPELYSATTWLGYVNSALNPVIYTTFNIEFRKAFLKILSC

[8] = molecular target: T2, Histamine H2 receptor; test: Agonist activity at human histamine H2 receptor stably expressed in HEK293T cells co-expressing NlucN-mGs/hH2R-NlucC assessed as induction of mini-Gs protein recruitment using furimazine as substrate measured for 45 mins by luminescence assay
[9] = molecular target: T3, D(3) dopamine receptor; test: Agonist activity at human D3 receptor stably expressed in HEK293T cells co-expressing ElucN-betaarr2 hD3R-ElucC by beta-arrestin2 recruitment assay; type: functional, cell-based
[10] = molecular target: T4, D(2) dopamine receptor (Homo sapiens, UniProt P14416); test: Displacement of [3H]N-methylspiperone from human D2 long receptor stably expressed in HEK293T cells co-expressing luciferase and CEK incubated for 140 mins by radioligand competition binding based assay; type: cell-based
T4 sequence (P14416 whole entry): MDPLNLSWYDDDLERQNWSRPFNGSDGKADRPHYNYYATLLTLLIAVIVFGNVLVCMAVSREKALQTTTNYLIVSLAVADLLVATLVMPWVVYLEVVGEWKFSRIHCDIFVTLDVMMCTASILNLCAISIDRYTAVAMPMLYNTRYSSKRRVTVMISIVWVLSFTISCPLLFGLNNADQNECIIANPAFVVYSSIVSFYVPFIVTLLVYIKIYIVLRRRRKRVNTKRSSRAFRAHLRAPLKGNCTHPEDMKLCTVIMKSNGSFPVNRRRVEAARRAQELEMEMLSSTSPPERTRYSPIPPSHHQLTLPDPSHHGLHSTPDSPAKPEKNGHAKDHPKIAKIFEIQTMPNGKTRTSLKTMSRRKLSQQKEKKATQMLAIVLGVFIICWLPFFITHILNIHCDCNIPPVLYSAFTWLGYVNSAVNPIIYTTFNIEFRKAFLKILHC

[11] = molecular target: T2, Histamine H2 receptor; test: Agonist activity at human histamine H2 receptor stably expressed in HEK293T cells co-expressing ARRB2 incubated for 60 mins by beta-arrestin2 recruitment assay; type: functional, cell-based
[12] = molecular target: T4, D(2) dopamine receptor; type: functional, cell-based, HEK293T

T1 sequence (Q9Y5N1 whole entry): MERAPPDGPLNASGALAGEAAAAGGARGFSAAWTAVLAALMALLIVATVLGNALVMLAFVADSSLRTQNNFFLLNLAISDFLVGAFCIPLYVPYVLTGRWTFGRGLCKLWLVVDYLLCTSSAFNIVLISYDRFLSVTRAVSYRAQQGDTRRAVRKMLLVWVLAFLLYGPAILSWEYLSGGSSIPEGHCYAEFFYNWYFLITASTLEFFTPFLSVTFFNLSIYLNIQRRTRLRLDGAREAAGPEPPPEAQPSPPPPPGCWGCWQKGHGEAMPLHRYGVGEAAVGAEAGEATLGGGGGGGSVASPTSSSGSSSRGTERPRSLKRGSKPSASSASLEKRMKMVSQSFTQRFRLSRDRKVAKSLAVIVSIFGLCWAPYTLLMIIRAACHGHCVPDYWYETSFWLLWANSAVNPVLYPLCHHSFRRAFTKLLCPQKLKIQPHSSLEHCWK

SMILES | Ki [1] [nM] | Ki [2] [nM] | Kd [3] [nM] | Ki [3] [nM] | Kd [4] [nM] | Ki [4] [nM] | Kd [5] [nM] | Ki [5] [nM] | Stability [6] | Ki [7] [nM] | EC50 [8] [nM] | EC50 [9] [nM] | Ki [10] [nM] | EC50 [11] [nM] | EC50 [12] [nM]
Cc1nc(N)sc1-c1cccc(N/C(N)=N/C(=O)NCc2ccccc2)c1 | > 10000 | 302 | 16 | > 10000 | 4.5 | 7240 | – | – | – | – | – | – | – | – | –
Cc1ccc(CC(C)CNC(=O)/N=C(\N)Nc2ccc(-c3sc(N)nc3C)cc2)cc1 (stereo unspecified) | 8320 | 331 | 16 | 6310 | 4.5 | 1820 | 3 | 8320 | – | – | – | – | – | – | –
CCCCCNC(=O)/N=C(\N)Nc1ccc(-c2sc(N)nc2C)cc1.O=C(O)C(F)(F)F.O=C(O)C(F)(F)F | 11500 | 457 | 16 | 7760 | 4.5 | 3720 | 3 | 11500 | Stable | – | – | – | – | – | –
Cc1ccc(CC(C)CNC(=O)/N=C(\N)NCCCc2cnc(N)s2)cc1 (stereo unspecified) | 4790 | 64.6 | 16 | 4470 | 4.5 | 2510 | – | – | – | 229 | 77.6 | 1050 | 490 | 234 | 4470
Cc1ccc(CC(C)CNC(=O)/N=C(\N)Nc2cccc(-c3sc(N)nc3C)c2)cc1 (stereo unspecified) | 12900 | 234 | 16 | 7410 | 4.5 | 5250 | – | – | – | – | – | – | – | – | –
Cc1nc(N)sc1-c1ccc(N/C(N)=N/C(=O)NCCCCCCNC(=O)/N=C(\N)Nc2ccc(-c3sc(N)nc3C)cc2)cc1 | 1950 | 347 | 16 | 2140 | 4.5 | 2140 | – | – | – | – | – | – | – | – | –
Cc1nc(N)sc1-c1ccc(N/C(N)=N/C(=O)NCC(C)CCCc2ccccc2)cc1 (stereo unspecified) | 7940 | 316 | 16 | 6030 | 4.5 | 7590 | 3 | 7940 | – | – | – | – | – | – | –
Cc1nnc(CCCN/C(N)=N/C(=O)NCc2ccccc2)s1 | > 10000 | 5620 | 16 | > 10000 | 4.5 | 10700 | – | – | – | – | – | – | – | – | –
Cc1ccc(CC(C)CNC(=O)/N=C(\N)NCCCc2nnc(N)o2)cc1 (stereo unspecified) | 9120 | 676 | 16 | > 10000 | 4.5 | 2690 | – | – | – | – | – | – | – | – | –
CCCN[C@H]1CCc2nc(N)sc2C1 [PRAMIPEXOLE] | – | 13800 | 16 | – | 4.5 | – | – | – | – | – | 166 | – | – | – | –
N/C(=N\C(=O)NCCCCCCCCNC(=O)/N=C(\N)NCCCc1nnc(N)s1)NCCCc1nnc(N)s1 | 6920 | 4.79 | 16 | 8910 | 4.5 | 1820 | – | – | – | – | – | – | – | – | –
C[C@@H](NC(=O)/N=C(\N)NCCCc1c[nH]cn1)c1ccccc1 | 1.7 | 6.17 | 16 | 8.51 | 4.5 | 3980 | – | – | – | – | – | – | – | – | –
Cc1nc(N)sc1-c1cccc(N/C(N)=N/C(=O)NCC(C)CCCc2ccccc2)c1 (stereo unspecified) | 10700 | 234 | 16 | 7080 | 4.5 | 13200 | – | – | – | – | – | – | – | – | –
Cc1nc(N)sc1-c1cccc(N/C(N)=N/C(=O)NCCCCCCNC(=O)/N=C(\N)Nc2cccc(-c3sc(N)nc3C)c2)c1 | 708 | 380 | 16 | 2340 | 4.5 | 1450 | – | – | – | – | – | – | – | – | –
CCCCCNC(=O)/N=C(/N)NCCCc1nnc(C)s1.O=C(O)C(F)(F)F | > 10000 | 2190 | 16 | > 10000 | 4.5 | > 10000 | – | – | Stable | – | – | – | – | – | –
CC(CCCc1ccccc1)CNC(=O)/N=C(\N)NCCCc1nnc(N)s1 (stereo unspecified) | 3980 | – | 16 | 4900 | 4.5 | 5130 | – | – | – | 324 | – | 468 | 447 | – | –
Cc1nc(N)sc1-c1ccc(N/C(N)=N/C(=O)NCc2ccccc2)cc1 | 8510 | 214 | 16 | 12000 | 4.5 | 1290 | 3 | 8510 | – | – | – | – | – | – | –

SMILES | Ki [1] [nM] | Ki [2] [nM] | Kd [3] [nM] | Ki [3] [nM] | Kd [4] [nM] | Ki [4] [nM] | Kd [5] [nM] | Ki [5] [nM] | Stability [6] | Ki [7] [nM] | EC50 [8] [nM] | EC50 [9] [nM] | Ki [10] [nM] | EC50 [11] [nM] | EC50 [12] [nM]
Cc1nnc(CCCN/C(N)=N/C(=O)NCCCCCCCCN)s1 | 11700 | 1820 | 16 | > 10000 | 4.5 | 309 | – | – | – | – | – | – | – | – | –
Cc1nc(N)oc1CCCN/C(N)=N/C(=O)NCc1ccccc1 | > 10000 | 389 | 16 | > 10000 | 4.5 | 8910 | – | – | – | – | – | – | – | – | –
CCCCCNC(=O)/N=C(\N)NCC1CCc2nc(N)sc2C1.O=C(O)C(F)(F)F.O=C(O)C(F)(F)F (stereo unspecified) | 6610 | 155 | 16 | 5890 | 4.5 | 5250 | 3 | 6610 | Stable | – | – | – | – | – | –
Cc1nnc(CCCN/C(N)=N/C(=O)NCC(C)C2CCCCC2)s1 (stereo unspecified) | – | 1050 | 16 | > 10000 | 4.5 | 7080 | 3 | 11500 | – | – | – | – | – | – | –
N/C(=N\C(=O)NCc1ccccc1)NCC1CCc2nc(N)sc2C1 (stereo unspecified) | – | 302 | 16 | 5890 | 4.5 | 3890 | 3 | 11200 | – | – | – | – | – | – | –
N/C(=N\C(=O)NCc1ccccc1)NCCCc1cnc(N)s1 | > 10000 | 26.9 | 16 | > 10000 | 4.5 | 5620 | – | – | – | 74.1 | 4.9 | 67.6 | 4570 | 49 | 3390
CCCCCNC(=O)/N=C(\N)NCCCc1cnc(N)s1.O=C(O)C(F)(F)F.O=C(O)C(F)(F)F | > 10000 | 22.9 | 16 | > 10000 | 4.5 | 9550 | – | – | Stable | – | 6.03 | – | – | 56.2 | –
CCCCCCNC(=O)/N=C(\N)NCCCc1nnc(N)o1.O=C(O)C(F)(F)F.O=C(O)C(F)(F)F | > 10000 | 389 | 16 | > 10000 | 4.5 | 8910 | – | – | Stable | – | – | – | – | – | –
NCCCCCCCCNC(=O)/N=C(\N)NCCCc1nnc(N)s1 | > 10000 | 33.1 | 16 | > 10000 | 4.5 | 525 | – | – | – | – | – | – | – | – | –
C[C@@H](NC(=O)/N=C(\N)NCCCn1cc(CN(C)C)nn1)c1ccccc1 | 10200 | 4470 | 16 | > 10000 | 4.5 | > 10000 | – | – | – | – | – | – | – | – | –
Cc1nc(N)sc1-c1ccc(N/C(N)=N/C(=O)NCC(C)C2CCCCC2)cc1 (stereo unspecified) | 5620 | 309 | 16 | 7760 | 4.5 | 2880 | – | – | – | – | – | – | – | – | –
Cc1nc(N)sc1-c1ccc(N/C(N)=N/C(=O)NC2CCCCC2)cc1 | 12300 | 550 | 16 | 6920 | 4.5 | 5500 | 3 | 12300 | – | – | – | – | – | – | –
CC(CCCc1ccccc1)CNC(=O)/N=C(\N)NCC1CCc2nc(N)sc2C1 (stereo unspecified) | 1740 | 110 | 16 | 4070 | 4.5 | 3890 | 3 | 1740 | – | – | – | – | – | – | –
Cc1nc(N)oc1CCCN/C(N)=N/C(=O)NCC(C)C1CCCCC1.O=C(O)C(F)(F)F.O=C(O)C(F)(F)F (stereo unspecified) | 8320 | 245 | 16 | 7590 | 4.5 | 6030 | – | – | Stable | – | – | – | – | – | –
Cc1ccc(CC(C)CNC(=O)/N=C(\N)NCC2CCc3nc(N)sc3C2)cc1 (stereo unspecified) | – | 107 | 16 | 3390 | 4.5 | 182 | 3 | 1950 | – | – | – | – | – | – | –
CCCCCNC(=O)/N=C(\N)Nc1cccc(-c2sc(N)nc2C)c1.O=C(O)C(F)(F)F.O=C(O)C(F)(F)F | 9550 | 191 | 16 | 7410 | 4.5 | 6610 | – | – | Stable | – | – | – | – | – | –
